In ChEMBL document CHEMBL5244225, “Bioassay-Guided Isolation of Fungistatic Compounds from Mimosa caesalpiniifolia Leaves” (J Nat Prod, 2019):
Activity calls are given as the source filed them. The rule behind the calls is not given here.

Tests used:
Pichia kudriavzevii [1] = assay: Antifungal activity against Candida krusei ATCC 6258 assessed as inhibition of microbial growth incubated for 24 hrs by broth microdilution method; assay type: functional, organism-based; conditions: for IC50: ATCC 6258, 24 h; for IC90: ATCC 6258, time 24 hrs
Procedure, shortened: (§1)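 Broth microdilution following CLSI M27-A3 and supplement M27-S4. Pure compounds were tested at 100 down to 0.06 μg mL−1 in a 10-step series, diluted from DMSO (≤1% DMSO final). Fluconazole served as the fungistatic control. Plates were incubated at 37 °C for 24 h and growth was read spectrophotometrically at 530 nm. IC50 and IC90 were taken as 50% and 90% growth inhibition.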

Nakaseomyces glabratus [2] = assay: Antifungal activity against Candida glabrata ATCC 90030 assessed as inhibition of microbial growth incubated for 24 hrs by broth microdilution method; assay type: functional, organism-based; conditions: for IC50: ATCC 90030, 24 h; for IC90: ATCC 90030, time 24 hrs; procedure, shortened: as §1
Pichia kudriavzevii [3] = assay: Synergistic antifungal activity against Candida krusei ATCC 6258 assessed as fractional inhibitory concentration index incubated for 24 hrs in the presence of 3-(beta-D-glucopyranosyloxy)sitosterol by checkerboard assay; assay type: functional
Procedure, shortened: (§2)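 Checkerboard pairing of two compounds serially diluted in Mueller−Hinton broth, incubated for 24 h at 37 °C, with growth read spectrophotometrically at 530 nm. Each FIC is the compound's IC in combination divided by its IC alone, and ΣFIC is the sum of the FIC values. ΣFIC ≤0.5 was taken as synergy, 0.5–4 as no interaction and >4 as antagonism.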

Nakaseomyces glabratus [4] = assay: Antifungal activity against Candida glabrata ATCC 90030 assessed as inhibition of microbial growth incubated for 24 hrs in the presence of 3-(beta-D-glucopyranosyloxy)sitosterol by broth microdilution method; assay type: functional, organism-based; conditions: ATCC 90030, 24 h
Procedure, shortened: (§3)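 Checkerboard combination of two compounds, each serially diluted in Mueller−Hinton broth. Ranges were set so that, after adding inoculum, concentrations sat at the range averages. Plates were incubated for 24 h at 37 °C and growth was quantified at 530 nm, as in the single-agent microdilution test. The inhibitory concentration of each compound was determined in combination.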

Pichia kudriavzevii [5] = assay: Antifungal activity against Candida krusei ATCC 6258 assessed as inhibition of microbial growth incubated for 24 hrs in the presence of 3-(beta-D-glucopyranosyloxy)sitosterol by broth microdilution method; assay type: functional, organism-based; conditions: ATCC 6258, 24 h; procedure, shortened: as §3
Nakaseomyces glabratus [6] = assay: Additive antifungal activity against Candida glabrata ATCC 90030 assessed as fractional inhibitory concentration index incubated for 24 hrs in the presence of 3-(beta-D-glucopyranosyloxy)sitosterol by checkerboard assay; assay type: functional; procedure, shortened: as §2
Nakaseomyces glabratus [7] = assay: Selectivity index, ratio of IC50 for antifungal activity against Candida glabrata ATCC 90030 to IC50 for antifungal activity against Candida glabrata ATCC 90030 in the presence of 3-(beta-D-glucopyranosyloxy)sitosterol; assay type: functional
Pichia kudriavzevii [8] = assay: Antifungal activity against Candida krusei ATCC 6258 assessed as inhibition of microbial growth at 100 to 0.06 ug/ml incubated for 24 hrs by broth microdilution method; assay type: functional, organism-based; conditions: dose 100-0.06 µg/ml

SMILES | IC50 (Pichia kudriavzevii [1]) | IC50 (Nakaseomyces glabratus [2]) | IC90 (Pichia kudriavzevii [1]) | further results
C[C@@H]1O[C@@H](O[C@H]2C(=O)[C@@H](O)[C@H](C)O[C@@H]2c2c(O)cc(O)c3c(=O)cc(-c4ccc(O)c(O)c4)oc23)[C@H](O)[C@H](O)[C@H]1O | 100 µg/mL | 60 µg/mL | – | –
O=C(O)/C=C/c1c(O)cc2oc(-c3ccc(O)cc3)cc(=O)c2c1O | 15 µg/mL | 3.9 µg/mL | – | –
CCOC(=O)c1cc(O)c(O)c(O)c1 [ETHYLGALLATE] | 15 µg/mL | 15 µg/mL | – | fractional inhibitory concentration index (FICI) (Pichia kudriavzevii [3]): 0.1; IC50 (Nakaseomyces glabratus [4]): 2.5 µg/mL; IC50 (Pichia kudriavzevii [5]): 1 µg/mL; fractional inhibitory concentration index (FICI) (Nakaseomyces glabratus [6]): 0.5; Ratio IC50 (Nakaseomyces glabratus [7]): 100
C[C@H]1O[C@@H](c2c(O)cc3oc(-c4ccc(O)cc4)cc(=O)c3c2O)C[C@H](O)[C@H]1O | 250 µg/mL | 1000 µg/mL | 1000 µg/mL | –
C[C@@]12Oc3cc4oc(-c5ccc(O)cc5)cc(=O)c4c(O)c3[C@@H](C[C@H](O)[C@H]1O)O2 | 62.5 µg/mL | 7.8 µg/mL | 250 µg/mL | IC90 (Nakaseomyces glabratus [2]): 500 µg/mL
OC(Cn1cncn1)(Cn1cncn1)c1ccc(F)cc1F [FLUCONAZOLE] | 16 µg/mL | 4 µg/mL | – | –
O=C(O)c1cc(O)c(O)c(O)c1 [GALLIC ACID] | – | 60 µg/mL | – | Activity (Pichia kudriavzevii [8]): inactive
O=C(O)/C=C/c1c(O)cc(O)c2c(=O)cc(-c3ccc(O)cc3)oc12 | 125 µg/mL | 3.9 µg/mL | 250 µg/mL | IC90 (Nakaseomyces glabratus [2]): 250 µg/mL
C[C@@H]1O[C@@H](O[C@H]2C(=O)[C@@H](O)[C@H](C)O[C@@H]2c2c(O)cc3oc(-c4ccc(O)c(O)c4)cc(=O)c3c2O)[C@H](O)[C@H](O)[C@H]1O | – | 100 µg/mL | – | Activity (Pichia kudriavzevii [8]): inactive
O=c1cc(-c2ccc(O)c(O)c2)oc2cc(O)cc(O)c12 [LUTEOLIN] | – | 15 µg/mL | – | Activity (Pichia kudriavzevii [8]): inactive
O=c1c(O)c(-c2ccc(O)c(O)c2)oc2cc(O)cc(O)c12 [QUERCETIN] | 100 µg/mL | 60 µg/mL | – | –
C[C@H]1O[C@@H](c2c(O)cc(O)c3c(=O)cc(-c4ccc(O)cc4)oc23)C[C@@H](O)[C@@H]1O | 7.8 µg/mL | 3.9 µg/mL | 250 µg/mL | IC90 (Nakaseomyces glabratus [2]): 500 µg/mL
